The nature of data set [1]: Metabolic stability in human microsomes assessed as compound remaining at 5 uM incubated for 30 mins by UPLC-MS/MS analysis. The data set is classed as ADME, Microsome. To be noted: 0.5 h, 5 µM. A digest of the protocol:
(§1)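 Compound at 5 µM incubated with 0.5 mg/mL male liver microsomes in potassium phosphate buffer, started with 1 mM NADPH (CYP phase I). Aliquots quenched in cold acetonitrile containing tolbutamide, centrifuged at 4 °C, supernatant analysed by LC-MS. Results given as % parent remaining relative to time 0; mean of at least two experiments; diclofenac as control.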

In data set [2] the target is 3',5'-cyclic-AMP phosphodiesterase 4D (Homo sapiens, UniProt Q08499). The experiment in a line: Inhibition of human PDE4D2 expressed in Escherichia coli BL21 (DE3) using cAMP as substrate by PDELight HTS cAMP phosphodiesterase Kit based. A digest of the protocol: (§2)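 Recombinant catalytic domains, His-tag purified, then ion exchange and size exclusion, were tested with the PDELight HTS cAMP kit in stimulation buffer (50 mM Hepes, 100 mM NaCl, 10 mM MgCl2, 0.5 mM EDTA, 0.05 mg/ml BSA, pH 7.5). Dose-response curves gave Ki, expressed as pKi = −log10(Ki ÷ 1000000).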
Chain of 3',5'-cyclic-AMP phosphodiesterase 4D (Q08499 whole entry, the tested form may be a part): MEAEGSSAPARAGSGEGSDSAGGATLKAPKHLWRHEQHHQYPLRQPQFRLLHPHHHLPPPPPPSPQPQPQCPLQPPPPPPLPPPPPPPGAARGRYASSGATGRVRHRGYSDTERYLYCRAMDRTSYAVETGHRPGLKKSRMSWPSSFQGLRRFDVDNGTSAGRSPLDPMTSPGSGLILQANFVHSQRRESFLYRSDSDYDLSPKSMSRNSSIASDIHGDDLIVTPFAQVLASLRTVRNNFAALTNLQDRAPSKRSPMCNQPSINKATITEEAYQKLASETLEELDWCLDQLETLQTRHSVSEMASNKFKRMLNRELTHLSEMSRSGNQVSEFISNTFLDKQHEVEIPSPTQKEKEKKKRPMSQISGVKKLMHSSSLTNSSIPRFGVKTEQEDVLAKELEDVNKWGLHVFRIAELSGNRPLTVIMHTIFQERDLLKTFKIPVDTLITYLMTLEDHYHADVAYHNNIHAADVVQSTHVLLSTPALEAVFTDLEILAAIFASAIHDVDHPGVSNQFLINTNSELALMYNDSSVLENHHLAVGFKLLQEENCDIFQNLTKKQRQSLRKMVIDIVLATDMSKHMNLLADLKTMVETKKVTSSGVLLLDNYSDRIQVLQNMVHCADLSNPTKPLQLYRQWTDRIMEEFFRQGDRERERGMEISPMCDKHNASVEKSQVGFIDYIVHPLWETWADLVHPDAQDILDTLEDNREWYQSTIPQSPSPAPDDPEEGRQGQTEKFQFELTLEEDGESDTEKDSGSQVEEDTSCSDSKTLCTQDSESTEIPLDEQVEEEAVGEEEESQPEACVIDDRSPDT

Data set [3] deals with T1, Class 1 phosphodiesterase PDEB1 (Trypanosoma brucei, UniProt Q8WQX9).
T1 sequence (Q8WQX9 whole entry): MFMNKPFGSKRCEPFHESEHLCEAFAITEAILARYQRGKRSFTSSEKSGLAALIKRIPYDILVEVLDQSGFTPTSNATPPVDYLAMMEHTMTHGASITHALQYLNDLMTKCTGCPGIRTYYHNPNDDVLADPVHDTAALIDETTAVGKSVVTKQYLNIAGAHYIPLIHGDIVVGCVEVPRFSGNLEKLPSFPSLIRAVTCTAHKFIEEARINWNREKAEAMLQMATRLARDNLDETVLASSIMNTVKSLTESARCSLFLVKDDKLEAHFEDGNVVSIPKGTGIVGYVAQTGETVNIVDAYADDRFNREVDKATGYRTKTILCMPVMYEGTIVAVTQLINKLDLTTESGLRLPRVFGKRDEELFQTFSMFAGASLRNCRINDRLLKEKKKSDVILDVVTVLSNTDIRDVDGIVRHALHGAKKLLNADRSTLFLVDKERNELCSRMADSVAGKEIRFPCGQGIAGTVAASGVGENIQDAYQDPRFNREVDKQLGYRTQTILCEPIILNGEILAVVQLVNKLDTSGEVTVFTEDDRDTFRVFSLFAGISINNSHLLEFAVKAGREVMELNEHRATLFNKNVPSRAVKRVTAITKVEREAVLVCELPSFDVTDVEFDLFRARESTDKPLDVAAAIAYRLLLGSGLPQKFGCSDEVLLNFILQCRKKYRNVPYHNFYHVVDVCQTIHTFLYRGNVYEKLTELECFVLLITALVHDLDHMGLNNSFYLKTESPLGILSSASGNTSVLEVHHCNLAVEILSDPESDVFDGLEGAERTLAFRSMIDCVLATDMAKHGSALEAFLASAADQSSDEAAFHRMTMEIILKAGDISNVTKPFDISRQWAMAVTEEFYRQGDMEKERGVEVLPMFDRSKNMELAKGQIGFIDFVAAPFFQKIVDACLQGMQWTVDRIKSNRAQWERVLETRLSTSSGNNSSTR
Description: Inhibition of Trypanosoma brucei PDEB1 (565 to 918 residues) expressed in Escherichia coli BL21 (DE3) using cAMP as substrate by PDELight HTS cAMP phosphodiesterase Kit based. In short, it runs like this: as §2

Data set [4] can be described thus: Metabolic stability in mouse microsomes assessed as compound remaining at 5 uM incubated for 30 mins by UPLC-MS/MS analysis. The data set is classed as ADME, Microsome. The following applies: 0.5 h, 5 µM. A digest of the protocol: as §1
Data set [5] in a line: Cytotoxicity against human MRC5 SV2 cells assessed as reduction in cell viability incubated for 72 hrs by resazurin dye based fluorimetric assay. To be noted: MRC-5 SV2, 72 h. In short, it runs like this: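 MRC-5 SV2 fibroblasts grown in Earl's MEM with 5% FBSi, L-glutamine and bicarbonate; 1×10^4 cells/well treated 72 h at 37 °C, 5% CO2; resazurin viability read fluorimetrically (ex 550, em 590 nm). Five 4-fold dilutions from a 64 µM top concentration; IC50 derived from % viability reduction vs untreated wells; tamoxifen as reference.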

The test system of the next data set is Trypanosoma brucei. Description: Antitrypanosomal activity against Trypanosoma brucei Squib 427 assessed as reduction in parasite growth incubated for 72 hrs by resazurin dye based fluorimetric analysis. Type of data set: functional, organism-based. The following applies: Squib 427, 72 h.

pIC50, pKi: −log10 of the molar value.

From ChEMBL document CHEMBL4402584, “Lead Optimization of Phthalazinone Phosphodiesterase Inhibitors as Novel Antitrypanosomal Compounds” (J Med Chem, 2020) come the findings set out here.

On to `COc1ccc(C2=NN(C3CCN(C(=O)CN4C(=O)CC(C)(C)CC4=O)CC3)C(=O)[C@@H]3CCCC[C@H]23)cc1OC`, for which the Stability result in data set [1] and in data set [4] was “Stable” each time. For the same compound, the values for the pKi in data set [2] and in data set [3] were 9.79 and 7.07, respectively. Also, the pIC50 in data set [5] is 4.25; in the data set with Trypanosoma brucei, 5.71.
Regarding `COc1ccc(C2=NN(C3CCN(C(=O)CN4C(=O)CC5(CCCCC5)CC4=O)CC3)C(=O)[C@@H]3CC=CC[C@H]23)cc1OC`, the Stability entry in data set [1] and in data set [4] was “Stable” in each case. Further, the pKi is 9.81 in data set [2] and 7.51 in data set [3]. Further, the pIC50 in data set [5] is 4.50; with Trypanosoma brucei, 6.32.
With `COc1ccc(C2=NN(C3CN(C(=O)CN4C(=O)CC5(CCCCC5)CC4=O)C3)C(=O)[C@@H]3CC=CC[C@H]23)cc1OC`, the Stability entry in data set [1] and in data set [4] was “Stable” throughout. The pKi in data set [2] is 9.07; in data set [3] it was 7.04. The figures for the pIC50 (in data set [5]; in the data set with Trypanosoma brucei) were 4.19 and 5.94, respectively.
